Source: ChEMBL document CHEMBL4052597, “Symmetrically Substituted Xanthone Amphiphiles Combat Gram-Positive Bacterial Resistance with Enhanced Membrane Selectivity” (J Med Chem, 2017)
≈ marks a conversion by molar mass, not a printed value. Calls of active or inactive are those of the source. The rule behind the calls is not given here.

Experiments:
[1] = tested on: Lipid bilayer; assay: Induction of membrane damage in DOPC/cholesterol large unilamellar vesicles assessed as calcein leakage at compound to lipid ratio of 1:16 after 1 hr by fluorescence assay relative to control
Method in brief: (§1)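 100 nm calcein-loaded LUVs made by film hydration; lipid content set by total phosphorus assay. DOPC/cholesterol (3:1, w/w) mimics mammalian and DOPE/DOPG (3:1, w/w) bacterial membranes. Compound in DMF added at lipid-to-compound ratio 16 (6.25 µM compound), final DMF limited to 0.5%. Fluorescence monitored at ex 490/em 520 nm for 1 hour; replicated.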

[2] = tested on: Staphylococcus aureus; assay: Disruption of membrane in Staphylococcus aureus isolate DM4001R assessed as […] in ATP leakage at 200 ug/ml after 1 hr by ATP bioluminescent assay relative to control; assay type: functional; parameters: scale not given: the % may be the effect or the level left
Method in brief: (§2)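 S. aureus DM4001 grown to exponential phase, washed three times in 20 mM PBS (pH 7), resuspended to OD600 0.2. Compound added, suspensions held 1 hour at 37 °C, then centrifuged. Supernatant mixed with luciferase/luciferin enzyme mix; extracellular ATP quantified by luminescence. Replicated.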

[3] = tested on: Staphylococcus aureus; assay: Antibacterial activity against methicillin-resistant Staphylococcus aureus DM 9808R after 24 hrs by two fold dilution assay; assay type: functional
Method in brief: (§3)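 CLSI broth macrodilution in cation-adjusted Mueller-Hinton broth. Compounds were dissolved in DMF and diluted in PBS to a 1000 µg/mL stock, then serially 2-fold diluted in CA-MHB. The inoculum came from colonies on 18-20 h TSA plates (direct colony suspension), adjusted to ~5×10^5 CFU/mL. Incubation was 24 h at 35 °C. MIC is the lowest concentration with no visible growth versus control. Biological replicates.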

[4] = tested on: Staphylococcus aureus; assay: Antibacterial activity against methicillin-resistant Staphylococcus aureus DM 21455 after 24 hrs by two fold dilution assay; assay type: functional; settings: DM 21455, 24 h; method in brief: as §3
[5] = tested on: Bacillus cereus; assay: Antibacterial activity against Bacillus cereus ATCC 11778 after 24 hrs by two fold dilution assay; assay type: functional; settings: ATCC 11778, 24 h
Method in brief: (§4)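 Broth macro-dilution per CLSI in cation-adjusted Mueller-Hinton broth; compounds dissolved in DMF, diluted in PBS to 1000 µg/mL stock, then serial 2-fold dilutions in CA-MHB in tubes. Inoculum from 18-20 h TSA colonies (direct colony suspension), adjusted to about 5× 10^5 CFU/mL. MIC read after 24 h at 35 °C as lowest concentration with no visible growth; biological replicates.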

[6] = tested on: Staphylococcus aureus; assay: Antibacterial activity against Staphylococcus aureus DM 4001R after 24 hrs by two fold dilution assay; assay type: functional; method in brief: as §3
[7] = tested on: Lipid bilayer; assay: Induction of membrane damage in DOPE/DOPG large unilamellar vesicles assessed as calcein leakage at compound to lipid ratio of 1:16 after 1 hr by fluorescence assay relative to control; method in brief: as §1
[8] = tested on: Staphylococcus aureus; assay: Disruption of cytoplasmic membrane in Staphylococcus aureus isolate DM4001R at 100 ug/ml after 3000 secs by SYTOX green dye based fluorescence assay; assay type: functional
Method in brief: (§5)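 Clinical S. aureus isolate DM4001R incubated with SYTOX Green plus compound; membrane permeabilization read as increased fluorescence intensity. Measurements replicated.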

[9] = tested on: Staphylococcus aureus; assay: Antibacterial activity against methicillin-sensitive Staphylococcus aureus DM4583R after 24 hrs by two fold dilution assay; assay type: functional; method in brief: as §3
[10] = Cytotoxicity against human corneal fibroblasts assessed as reduction in cell viability up to 250 uM after 4 hrs by CytoTox-ONE reagent-based LDH assay relative to control; settings: corneal fibroblast
Method in brief: (§6)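 Human corneal fibroblasts exposed to compound; cytotoxicity taken from LDH leakage, with cells treated with 1% triton X-100 as positive control. Measurements replicated.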

[11] = tested on: Staphylococcus aureus; assay: Antibacterial activity against methicillin-sensitive Staphylococcus aureus DM4299 after 24 hrs by two fold dilution assay; assay type: functional; settings: DM4299, 24 h; method in brief: as §3
[12] = Solubility of the compound in water; assay type: physicochemical; settings: buffer
[13] = tested on: Enterococcus hirae; assay: Antibacterial activity against Enterococcus hirae ATCC 9790 after 24 hrs by two fold dilution assay; assay type: functional; settings: ATCC 9790, 24 h; method in brief: as §4
[14] = tested on: Staphylococcus aureus; assay: Antibacterial activity against methicillin-resistant Staphylococcus aureus ATCC BAA-38 after 24 hrs by two fold dilution assay; assay type: functional; settings: ATCC BAA-38, 24 h; method in brief: as §3
[15] = tested on: Staphylococcus aureus; assay: Antibacterial activity against methicillin-resistant Staphylococcus aureus DB68004 after 24 hrs by two fold dilution assay; assay type: functional; settings: DB68004, 24 h; method in brief: as §3
[16] = tested on: Enterococcus faecium; assay: Antibacterial activity against vancomycin A-resistant Enterococcus faecium VRE 1008 after 24 hrs by two fold dilution assay; assay type: functional; settings: VRE 1008, 24 h; method in brief: as §3
[17] = tested on: Staphylococcus aureus; assay: Antibacterial activity against methicillin-resistant Staphylococcus aureus ATCC 43300 after 24 hrs by two fold dilution assay; assay type: functional; settings: ATCC 43300, 24 h; method in brief: as §3
[18] = tested on: Staphylococcus aureus; assay: Antibacterial activity against Staphylococcus aureus ATCC 29213 at 0.5 times MIC after 30 serial passages; assay type: functional
Method in brief: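 Serial-passage resistance selection in S. aureus ATCC29213. MIC was determined by CA-MHB broth macrodilution (2-fold dilutions, ~5×10^5 CFU/mL, 35 °C). Cells grown at 0.5× MIC were recovered and used to prepare the inoculum for the next MIC assay, with MIC change read after each 24 h/35 °C round. This was repeated for 17 passages, or 30 passages for one compound. Replicated.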

[19] = tested on: Staphylococcus aureus; assay: Bactericidal activity against methicillin-resistant Staphylococcus aureus DM21455 assessed as log reduction in bacterial load at 2 times MIC after 30 mins by time kill assay; assay type: functional
Method in brief: (§7)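 MRSA DM21455 was taken from colonies on 18-22 h TSA plates and diluted to 10^5~10^6 CFU/mL in PBS. Cells were exposed to 0.5×, 1×, 2× and 4× MIC at 35 °C, with a PBS control. Samples were taken at 10 min, 30 min, 1, 2, 4 and 8 h, 10-fold diluted in PBS and plated on MHA. Colonies were counted after 24-48 h at 35 °C. Replicated.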

[20] = tested on: Staphylococcus aureus; assay: Disruption of membrane in Staphylococcus aureus isolate DM4001R assessed as increase in ATP leakage at 4 times MIC after 1 hr by ATP bioluminescent assay relative to control; assay type: functional; method in brief: as §2
[21] = tested on: Staphylococcus aureus; assay: Antibacterial activity against methicillin-resistant Staphylococcus aureus DB57964 after 24 hrs by two fold dilution assay; assay type: functional; settings: DB57964, 24 h; method in brief: as §3
[22] = tested on: Staphylococcus aureus; assay: Antibacterial activity against methicillin-sensitive Staphylococcus aureus ATCC 29213 after 24 hrs by two fold dilution assay; assay type: functional; settings: ATCC 29213, 24 h; method in brief: as §3
[23] = tested on: Staphylococcus aureus; assay: Bactericidal activity against methicillin-resistant Staphylococcus aureus DM21455 assessed as log reduction in bacterial load at 4 times MIC after 10 mins by time kill assay; assay type: functional; method in brief: as §7
[24] = tested on: Staphylococcus aureus; assay: Antibacterial activity against methicillin-resistant Staphylococcus aureus DB6506 after 24 hrs by two fold dilution assay; assay type: functional; settings: DB6506, 24 h; method in brief: as §3
[25] = tested on: Staphylococcus aureus; assay: Antibacterial activity against methicillin-sensitive Staphylococcus aureus ATCC 6538 after 24 hrs by two fold dilution assay; assay type: functional; settings: ATCC 6538, 24 h; method in brief: as §3
[26] = tested on: Enterococcus faecalis; assay: Antibacterial activity against Enterococcus faecalis ATCC 29212 after 24 hrs by two fold dilution assay; assay type: functional; settings: ATCC 29212, 24 h; method in brief: as §4
[27] = tested on: Staphylococcus aureus; assay: Antibacterial activity against methicillin-sensitive Staphylococcus aureus ATCC 29737 after 24 hrs by two fold dilution assay; assay type: functional; settings: ATCC 29737, 24 h; method in brief: as §3
[28] = tested on: Enterococcus faecium; assay: Antibacterial activity against vancomycin A-resistant Enterococcus faecium VRE 1007 after 24 hrs by two fold dilution assay; assay type: functional; settings: VRE 1007, 24 h; method in brief: as §3
[29] = Cytotoxicity against human corneal fibroblasts assessed as reduction in cell viability at 100 uM after 4 hrs by CytoTox-ONE reagent-based LDH assay; settings: corneal fibroblast; method in brief: as §6
[30] = tested on: Staphylococcus aureus; assay: Antibacterial activity against methicillin-resistant Staphylococcus aureus ATCC 700699 after 24 hrs by two fold dilution assay; assay type: functional; settings: Mu50, 24 h; method in brief: as §3
[31] = tested on: Staphylococcus aureus; assay: Disruption of cytoplasmic membrane in Staphylococcus aureus isolate DM4001R at 2 times MIC after 3000 secs by SYTOX green dye based fluorescence assay; assay type: functional; method in brief: as §5
[32] = tested on: Enterococcus faecium; assay: Antibacterial activity against vancomycin A-resistant Enterococcus faecium VRE 1006 after 24 hrs by two fold dilution assay; assay type: functional; settings: VRE 1006, 24 h; method in brief: as §3
[33] = tested on: Staphylococcus aureus; assay: Antibacterial activity against methicillin-sensitive Staphylococcus aureus DM4400R after 24 hrs by two fold dilution assay; assay type: functional; method in brief: as §3

## O=c1c2c(O)cc(O)cc2oc2cc(O)cc(O)c12
[1]
  Activity: < 20%
[2]
  Activity: 6.9%
[3]
  MIC: > 50 µg/mL
[4]
  MIC: > 50 µg/mL
[5]
  MIC: > 50 µg/mL
[6]
  MIC: > 50 µg/mL
[7]
  Activity: 11.7%
[8]
  Activity: inactive

## COC(=O)[C@H](CCCNC(=N)N)NC(=O)[C@H](CCCNC(=N)N)NC(=O)COc1cc(OCC=C(C)C)cc2oc3cc(OCC=C(C)C)cc(OCC(=O)N[C@@H](CCCNC(=N)N)C(=O)N[C@@H](CCCNC(=N)N)C(=O)OC)c3c(=O)c12
[1]
  Activity: < 20%
[9]
  MIC: 3.13 µg/mL (≈ 2.69 µM)
[10]
  Activity: 27.4%
[11]
  MIC: 1.56 µg/mL (≈ 1.34 µM)
[12]
  solubility: Soluble
[13]
  MIC: 6.25 µg/mL (≈ 5.36 µM)
[14]
  MIC: 3.13 µg/mL (≈ 2.69 µM)
[15]
  MIC: 1.56 µg/mL (≈ 1.34 µM)
[3]
  MIC: 3.13 µg/mL (≈ 2.69 µM)
[16]
  MIC: 3.13 µg/mL (≈ 2.69 µM)
[17]
  MIC: 1.56 µg/mL (≈ 1.34 µM)
[18]
  Activity: Active
[19]
  log(activity): 3
[20]
  Activity: 66.4%
[21]
  MIC: 1.56 µg/mL (≈ 1.34 µM)
[22]
  MIC: 3.13 µg/mL (≈ 2.69 µM)
[23]
  log(activity): 3
[24]
  MIC: 1.56 µg/mL (≈ 1.34 µM)
[4]
  MIC: 3.13 µg/mL (≈ 2.69 µM)
[5]
  MIC: 3.13 µg/mL (≈ 2.69 µM)
[6]
  MIC: 1.56 µg/mL (≈ 1.34 µM)
[25]
  MIC: 1.56 µg/mL (≈ 1.34 µM)
[26]
  MIC: 6.25 µg/mL (≈ 5.36 µM)
[27]
  MIC: 1.56 µg/mL (≈ 1.34 µM)
[28]
  MIC: 1.56 µg/mL (≈ 1.34 µM)
[29]
  Activity: Non-Toxic
[7]
  Activity: 63.3%
[30]
  MIC: 1.56 µg/mL (≈ 1.34 µM)
[31]
  Activity: Active
[32]
  MIC: 1.56 µg/mL (≈ 1.34 µM)
[33]
  MIC: 3.13 µg/mL (≈ 2.69 µM)
